The values that follow come from ChEMBL document CHEMBL1125497, “Synthesis and anticonvulsant activity of enaminones” (J Med Chem, 1992).

Bounds are passed on as bounds.

Data set [1] can be described thus: Dose elevating electroshock induced seizure by 20% in CF1 mice after ip administration. The format is functional, Mus musculus. The method in brief:
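In CF1 male mice (ca. 24–34 g), compound was given ip in 0.5% methylcellulose. The current giving hind limb extension in 50% of mice was found by the up-and-down method, with 15–25 mice per group and a vehicle control group run with each experimental group. At least three doses were tested. The dose raising threshold current by 20% was taken from a plot of dose against % threshold increase.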

The nature of data set [2]: Dose protecting 50% of the mice from tonic hind limb extension at the time of […] after ip administration. It counts as functional. Conditions: Mus musculus, Hindlimb. An outline of the steps: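 Phase II quantification in CF1 male mice (ca. 24–34 g), dosing ip or po in 0.5% methylcellulose suspension. ED50 is protection from tonic hind limb extension in MES. TD50 is rotorod neurotoxicity. Both were read at time of peak effect and derived by Litchfield–Wilcoxon with 95% confidence limits.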

A short description of data set [3]: Antiepileptic activity in male CF1 mice 30 min after administration measured in subcutaneous pentylenetetrazole (scMet) test at a dose of 300 mg/kg (no. of animals treated /protected); activity value is 0/1. It counts as functional, Mus musculus.
Data set [4] in a line: Antiepileptic activity in male CF1 mice 30 min after administration measured in maximum electroshock seizure(MES) test at a dose of 300 mg/kg (no. of animals treated /protected); activity value is 0/1. It counts as functional, Mus musculus.
Data set [5] in a line: Time of peak anticonvulsant effect in CF1 MICE after ip administration. It counts as functional, Mus musculus. The method in brief: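 Male CF1 mice (ca. 24–34 g), compound in 0.5% methylcellulose suspension given ip or po; time (h) at which MES protection (against tonic hind limb extension) peaked was recorded and used for ED50 determination.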
A short description of data set [6]: Antiepileptic activity in male CF1 mice 4 hr after administration measured in maximum electroshock seizure(MES) test at a dose of 300 mg/kg (no. of animals treated /protected); activity value is 1/1. It counts as functional, Mus musculus.
Data set [7] in a line: Antiepileptic activity in male CF1 mice 4 hr after administration measured in neurological toxicity (Tox) test at a dose of 300 mg/kg (no. of animals treated /protected); activity value is 0/4. The format is functional, Mus musculus.
Data set [8] in a line: Antiepileptic activity in male CF1 mice 4 hr after administration measured in subcutaneous pentylenetetrazole (scMet) test at a dose of 300 mg/kg (no. of animals treated /protected); activity value is 0/1. It counts as functional, Mus musculus.
Data set [9] is described as follows: Dose at which anticonvulsant activity was observed in mice. It counts as functional, Mus musculus.
A short description of data set [10]: Antiepileptic activity in male CF1 mice 30 min after administration measured in neurological toxicity (Tox) test at a dose of 300 mg/kg (no. of animals treated /protected); activity value is 0/8. It counts as functional, Mus musculus.
Data set [11] is described as follows: Antiepileptic activity in male CF1 mice 0.25 hr after oral administration measured in maximum electroshock seizure(MES) test at a dose of 50 mg/kg (no. of animals treated /protected); activity value is 2/4. It counts as functional, Mus musculus.
A short description of data set [12]: Antiepileptic activity in male CF1 mice 0.25 hr after oral administration measured in neurological toxicity (Tox) test at a dose of 50 mg/kg (no. of animals treated /protected); activity value is 0/4. The format is functional, Mus musculus.
Data set [13] is described as follows: Antiepileptic activity in male CF1 mice 0.5 hr after oral administration measured in maximum electroshock seizure(MES) test at a dose of 50 mg/kg (no. of animals treated /protected); activity value is 4/4. The format is functional, Mus musculus.
Data set [14] is described as follows: Antiepileptic activity in male CF1 mice 0.5 hr after oral administration measured in neurological toxicity (Tox) test at a dose of 50 mg/kg (no. of animals treated /protected); activity value is 0/4. It counts as functional, Mus musculus.
A short description of data set [15]: Antiepileptic activity in male CF1 mice 1 hr after oral administration measured in maximum electroshock seizure(MES) test at a dose of 50 mg/kg (no. of animals treated /protected); activity value is 3/4. It counts as functional, Mus musculus.
Data set [16] can be described thus: Antiepileptic activity in male CF1 mice 1 hr after oral administration measured in neurological toxicity (Tox) test at a dose of 50 mg/kg (no. of animals treated /protected); activity value is 0/4. It counts as functional, Mus musculus.
A short description of data set [17]: Antiepileptic activity in male CF1 mice 2 hr after oral administration measured in maximum electroshock seizure(MES) test at a dose of 50 mg/kg (no. of animals treated /protected); activity value is 2/4. The format is functional, Mus musculus.
Data set [18] is described as follows: Antiepileptic activity in male CF1 mice 2 hr after oral administration measured in neurological toxicity (Tox) test at a dose of 50 mg/kg (no. of animals treated /protected); activity value is 0/4. It counts as functional, Mus musculus.
Data set [19] is described as follows: Antiepileptic activity in male CF1 mice 4 hr after oral administration measured in maximum electroshock seizure(MES) test at a dose of 50 mg/kg (no. of animals treated /protected); activity value is 2/4. The format is functional, Mus musculus.
A short description of data set [20]: Antiepileptic activity in male CF1 mice 4 hr after oral administration measured in neurological toxicity (Tox) test at a dose of 50 mg/kg (no. of animals treated /protected); activity value is 0/4. The format is functional, Mus musculus.
Data set [21] can be described thus: Oral dose producing neurotoxic effects in 50% of rats. It counts as ADME, organism-based. To be noted: rat, in vivo. The method in brief: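 Phase VI screen in male Sprague-Dawley rats dosed orally. MES protection and rotorod toxicity were scored as animals responding over animals tested at 0.25, 0.5, 1, 2 and 4 h.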
Data set [22] is described as follows: Protective index was measured as TD50/ED50 in rat on oral administration. It counts as ADME, organism-based. Conditions: in vivo, read-out: PI.

As usually defined, the ED50 is the dose that gives a 50% effect, or the effect in half of the subjects. Read a low ED50 as greater potency. In general, TD50 refers to the dose at which the toxic effect under study appears in half of the subjects. Read a high TD50 as harm only at a large dose. With `COC(=O)C1C(=O)C=C(NCc2ccc(F)cc2)CC1C` (configuration not stated), the Dose in data set [1] was 10 mg/kg; in [9] it was above 100 mg/kg. Further, the 50% effect level in [2] (ED50) was put at a dose of 159 mg/kg. The Activity worked out at 0 in data set [3]; 0 in data set [4]; 1 in data set [6]; 0 in [7]; 0 in data set [8]; 0 in data set [10]. Besides, the Activity in [11] is listed as 2; in data set [12], 0; in [13], 4; in [14], 0; in data set [15] it was 3; in data set [16], 0. The Activity worked out at 2 in data set [17], 0 in [18], 2 in [19] and 0 in data set [20]. The compound also yielded a TPE in [5] of 0.5. Also, the TD50 in data set [21] is above 230 mg/kg. Moreover, the selectivity ratio in data set [22] stood at 4.7.
